# The source made the active and inactive calls. The rule behind the calls is not given here.
# How the values were obtained:
# Mus musculus [1] = test: Effective dose required to prevent reserpine ptosis in mice, administered orally(po); format: functional
# Method in brief: (§1)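 Male Swiss-Webster or Harlan ICR mice, five per dose. Drug in saline given po or ip per line. Reserpine 2.5 mg/kg ip 30 min later. Complete absence of ptosis at 45 min after reserpine scored as positive. ED50 by Litchfield-Wilcoxon or Horn method, with 95% confidence intervals.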
# Mus musculus [2] = test: Electrical shock aggression was evaluated in mice, administered intraperitoneally; NA means no aggression blockade at 46.4 mg/kg; format: functional, organism-based; design: dose 46.4 mg/kg
# Method in brief: (§2)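 Pairs of mice placed under an inverted 1000 cm3 beaker and shocked through the floor grid (3 mA, 3 Hz) for 2 min. Drug given ip 30 min before testing; scored all-or-none against a saline group. Fighting counted as inhibited when mean attacks fell 1.5 SD below the vehicle mean.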
# Mus musculus [3] = test: (§3) Effective dose required to prevent reserpine ptosis in mice, administered intraperitoneally; format: functional; details: ip; method in brief: as §1
# [4] = Therapeutic index administered perorally in mouse; format: organism-based; details: in vivo, po, read-out: Therapeutic index
# Method in brief: (§4)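 Index from mouse LD50 over reserpine-ptosis ED50 by the same route. […] Deaths recorded at 1 and 24 h; Litchfield-Wilcoxon calculation.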
# [5] = Lethal dose in mouse i.p.; format: toxicity, organism-based; details: in vivo, ip
# Method in brief: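 Male Swiss-Webster albino mice, 20-24 g, in groups of five. Each group received one dose ip in saline (prepared 30 min before injection) at 10 mL/kg. Mice were held singly for about 5 h, then housed together with food and water. Deaths were counted at 1 and 24 h. LD50 by Litchfield-Wilcoxon.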
# [6] = Therapeutic index administered intraperitoneally in mouse; format: organism-based; details: in vivo, ip, read-out: Therapeutic index; method in brief: as §4
# [7] = Lethal dose in mouse p.o.; format: toxicity, organism-based; details: in vivo, po
# Mus musculus [8] = test: Effective dose required to prevent reserpine ptosis in mice, administered (po)orally; format: functional; method in brief: as §1
# Mus musculus [9] = test: (§5) Effective dose required to potentiate yohimbine hydrochloride induced lethality in mice, administered intraperitoneally; format: functional; details: ip
# Method in brief: (§6)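 Male Swiss-Webster or Swiss ND/4 mice, 20-24 g, randomized into groups of 10 and housed five per cage. Test drug in saline given ip, with a saline control group. Yohimbine hydrochloride 20 mg/kg sc was given 30 min later, and mice were then reaggregated.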
# Mus musculus [10] = test: Effective dose required to prevent reserpine ptosis in mice, administered intraperitoneally.; format: functional, organism-based; method in brief: as §1
# Mus musculus [11] = test: Effective dose required to prevent reserpine ptosis in mice, administered orally; format: functional; details: po; method in brief: as §1
# Mus musculus [12] = test: Effective dose against yohimbine hydrochloride induced lethality in mice, administered intraperitoneally; format: functional; details: ip; method in brief: as §6
# Mus musculus [13] = test: Electrical shock aggression was evaluated in mice, administered intraperitoneally; format: functional; details: ip; method in brief: as §2
# Mus musculus [14] = test: as §5; format: organism-based; details: in vivo, ip; method in brief: as §6
# Mus musculus [15] = test: Effective dose required to prevent reserpine ptosis in mice administered po; format: functional; method in brief: as §1
# Mus musculus [16] = test: Effective dose required to prevent reserpine ptosis in mice, administered orally(po); NA=Not active at 100 mg/kg; format: functional, organism-based; design: dose 100 mg/kg; method in brief: as §1
# Mus musculus [17] = test: Effective dose required to prevent reserpine ptosis in mice administered intraperitoneally; format: functional; details: ip; method in brief: as §1
# Mus musculus [18] = test: as §3; format: functional; details: ip; method in brief: as §1; remark: listed apart in the source
# Mus musculus [19] = test: Compound (administered intraperitoneally) was tested for yohimbine lethality potentiation; format: functional; details: ip; method in brief: as §6
# [20] = Therapeutic index after administered intraperitoneally in mouse; format: organism-based; details: in vivo, ip, read-out: Therapeutic index; method in brief: as §4
# Mus musculus [21] = test: Effective dose required to prevent reserpine ptosis in mice administered (po)orally; NA=Not active; format: functional, organism-based; method in brief: as §1
# Mus musculus [22] = test: Effective dose required to prevent reserpine ptosis in mice, administered orally; NA=Not active at 100 mg/kg; format: functional, organism-based; design: dose 100 mg/kg; method in brief: as §1
# Mus musculus [23] = test: Effective dose required to prevent reserpine ptosis in mice, administered intraperitoneally; NA=Not active at 100 mg/kg; format: functional, organism-based; design: dose 100 mg/kg; method in brief: as §1
smiles,measurement,setting,value
Cl.N=C(Cc1ccc2ccccc2c1Cl)N1CCC(O)(c2ccccc2)CC1,ED50,Mus musculus [1],24.5 mg/kg
CC/N=C(/Cc1ccc(Cl)c(Cl)c1)NCC.Cl,ED50,Mus musculus [2],inactive
same,ED50,Mus musculus [3],9.3 mg/kg
same,selectivity ratio,[4],7
same,LD50,[5],31.6 mg/kg
same,selectivity ratio,[6],3
same,LD50,[7],90 mg/kg
same,ED50,Mus musculus [8],12.6 mg/kg
same,ED50,Mus musculus [9],6 mg/kg
C/N=C(/Cc1ccc(C)cc1)NC,ED50,Mus musculus [10],inactive
Cl.N=C(Cc1ccc2ccccc2c1)N1CCC(O)(Cc2ccccc2)CC1,ED50,Mus musculus [1],22.5 mg/kg
CC/N=C(/Cc1c(Cl)ccc(Cl)c1Cl)NCC,ED50,Mus musculus [10],inactive
Cl.N=C(Cc1ccc2ccccc2c1)N1CCC(c2ccccc2)CC1,ED50,Mus musculus [11],14.7 mg/kg
CN1CCN(C(=N)Cc2ccc3ccccc3c2)CC1.Cl,ED50,Mus musculus [8],14.7 mg/kg
C/N=C(\NC)C(c1ccc(Cl)cc1)c1ccc(Cl)cc1.Cl,ED50,Mus musculus [3],2.4 mg/kg
same,ED50,Mus musculus [12],27.2 mg/kg
CC/N=C(/Cc1cccc2ccccc12)NCC,ED50,Mus musculus [10],inactive
Cl.N=C(Cc1ccc2ccccc2c1Cl)N1CCN(c2cccc(Cl)c2)CC1,ED50,Mus musculus [1],16.2 mg/kg
Cl.N=C(Cc1ccc2ccccc2c1)N1CCC(N2CCCCC2)CC1,ED50,Mus musculus [8],40.8 mg/kg
CC/N=C(/Cc1ccc(Cl)cc1Cl)NCC,ED50,Mus musculus [10],inactive
CC/N=C(/Cc1ccc(F)cc1)NCC,ED50,Mus musculus [10],inactive
C/N=C(/Cc1ccc(Cl)cc1)NC.Cl,ED50,Mus musculus [13],43 mg/kg
same,ED50,Mus musculus [3],2.3 mg/kg
same,selectivity ratio,[4],127
same,LD50,[5],69.4 mg/kg
same,ED50,Mus musculus [14],15 mg/kg
same,selectivity ratio,[6],30
same,ED50,Mus musculus [15],3.4 mg/kg
same,LD50,[7],430 mg/kg
CC/N=C(/Cc1ccc2ccccc2c1)NCC.Cl,ED50,Mus musculus [3],19.6 mg/kg
same,ED50,Mus musculus [1],31 mg/kg
same,ED50,Mus musculus [9],19.6 mg/kg
CC(C)/N=C(/N)Cc1ccc2ccccc2c1,ED50,Mus musculus [16],inactive
C/N=C(/COc1ccccc1)NC.Cl,ED50,Mus musculus [17],1.1 mg/kg
same,ED50,Mus musculus [9],2.2 mg/kg
Cl.Cl.N=C(Cc1ccc2ccccc2c1)NCCN1CCOCC1,ED50,Mus musculus [8],14.7 mg/kg
N=C(Cc1ccc2ccccc2c1Cl)N1CCN(Cc2ccccc2)CC1,ED50,Mus musculus [16],inactive
CC/N=C(/COc1cc(Cl)c(Cl)cc1Cl)NCC,ED50,Mus musculus [10],inactive
Cl.N=C(Cc1ccc2ccccc2c1)N1CCOCC1,ED50,Mus musculus [8],17.1 mg/kg
C/N=C(\NC)c1ccc(Cl)c(Cl)c1.Cl,ED50,Mus musculus [2],inactive
same,ED50,Mus musculus [3],9.3 mg/kg
same,ED50,Mus musculus [18],9.3 mg/kg
same,selectivity ratio,[4],20
same,LD50,[5],60 mg/kg
same,ED50,Mus musculus [19],2.4 mg/kg
same,LD50,[7],215 mg/kg
same,ED50,Mus musculus [8],10.8 mg/kg
same,selectivity ratio,[20],6
same,ED50,Mus musculus [9],2.4 mg/kg
Cl.N=C(Cc1ccc2ccccc2c1Cl)N1CCOCC1,ED50,Mus musculus [1],15 mg/kg
N=C(Cc1ccc2ccccc2c1)N1CCN(c2ccccc2)CC1,ED50,Mus musculus [16],inactive
C/N=C(/Cc1c(O)ccc2ccccc12)NC,ED50,Mus musculus [21],inactive
COc1ccc(CC/N=C(/N)Cc2ccc3ccccc3c2)cc1OC,ED50,Mus musculus [16],inactive
Cl.N=C(Cc1ccc2ccccc2c1)N1CCCCC1,ED50,Mus musculus [11],11 mg/kg
CC/N=C(/Cc1cccc(C(F)(F)F)c1)NCC.Cl,ED50,Mus musculus [3],5.1 mg/kg
same,ED50,Mus musculus [9],12.8 mg/kg
C/N=C(/Cc1ccc2ccccc2c1Cl)NC.Cl,ED50,Mus musculus [3],11 mg/kg
same,ED50,Mus musculus [8],15 mg/kg
same,ED50,Mus musculus [9],26.1 mg/kg
CC/N=C(/COc1ccc(Cl)c(Cl)c1)NCC.Cl,ED50,Mus musculus [3],3.3 mg/kg
same,ED50,Mus musculus [9],3.5 mg/kg
CN(CCO)C(=N)Cc1ccc2ccccc2c1.Cl,ED50,Mus musculus [8],19.6 mg/kg
Cl.N=C(Cc1ccc2ccccc2c1Cl)N1CCC(c2ccccc2)CC1,ED50,Mus musculus [11],8.8 mg/kg
C/N=C(/Cc1ccc(OC)c(OC)c1)NC,ED50,Mus musculus [10],inactive
CC(C)/N=C(/Cc1ccc2ccccc2c1)NC(C)C,ED50,Mus musculus [22],inactive
same,ED50,Mus musculus [23],inactive

# — ChEMBL document CHEMBL1122853, “New bicyclic antidepressant agent. Synthesis and activity of napactadine and related compounds” (J Med Chem, 1985)
